Shown are actives, neighbours in structure and some others; about 2.1% of the full set was active somewhere.
DNMT1 inh: human DNMT1 methyltransferase inhibitors, primary screen, biochemical, molecular beacon, fluorescence, HinP1I cleavage, uHTS. DNA (cytosine-5)-methyltransferase 1 (Homo sapiens), P26358. inhibition (reported as % activation of signal), % at 10 µM. 360,000 tested, 0.83% active. AID 588458, 2011; in the data active = inhibition above about 50%
GRK2 inh: compounds blocking aptamer binding on GRK2 – biochemical, human GRK2, bead flow cytometry, HTS, primary screen; Beta-adrenergic receptor kinase 1 (Homo sapiens), P25098; FAM-aptamer displacement from GRK2; inhibition of aptamer binding, % at 10 µM; 330,000 tested, 0.59% active; AID 488847, 2010;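 active = inhibition of aptamer binding above 40%, roughly 3 SD of noise, on plates passing a quality check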;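 also: median bead fluorescence of bound FAM aptamer so fluorescent compounds give negative values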
LMPTP inh: LMPTP phosphatase inhibitors, primary screen, biochemical, fluorescence intensity, uHTS; Low molecular weight phosphotyrosine protein phosphatase (Homo sapiens), P24666; recombinant LMPTP-A, OMFP fluorogenic substrate; inhibition, % at 20 µM; 360,000 tested, 0.22% active; AID 651560, 2012;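 active = compounds that cut the enzyme signal by at least half of the control window in the single-dose screen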
Target sequence (P24666 whole entry, looked up): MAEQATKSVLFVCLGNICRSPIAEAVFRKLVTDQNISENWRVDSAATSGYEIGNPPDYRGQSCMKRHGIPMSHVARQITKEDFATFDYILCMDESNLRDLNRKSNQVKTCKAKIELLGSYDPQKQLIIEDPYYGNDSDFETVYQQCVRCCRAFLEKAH
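test system = LMPTP-A | amount = 0.625 nM LMPTP-A final | reagent = fluorogenic phosphatase substrate OMFP at 400 µM final | incubation = 50 min at room temperature | benchmarks = no-enzyme low control, uninhibited high control | medium = Bis-Tris pH 6.0, DTT, detergent | signal = fluorescence intensity of OMFP turnover product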
Scp1 inh: Scp-1 phosphatase inhibitors, primary screen, biochemical, colorimetric, uHTS | 340,000 tested, 0.88% active | Carboxy-terminal domain RNA polymerase II polypeptide A small phosphatase 1 (Homo … | inhibition, % at 20 µM | Recombinant Scp1, phosphopeptide, malachite green phosphate absorbance;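 active = inhibition above about 50% at 20 µM, limit read from the data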
Target sequence (Q9GZU7 76-261 limits assumed): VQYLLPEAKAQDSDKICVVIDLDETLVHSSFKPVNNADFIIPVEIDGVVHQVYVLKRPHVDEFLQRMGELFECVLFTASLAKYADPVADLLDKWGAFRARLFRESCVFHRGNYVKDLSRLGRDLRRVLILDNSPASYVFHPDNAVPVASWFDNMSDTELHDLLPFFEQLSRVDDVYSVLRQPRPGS
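Test system – truncated SCP-1 phosphatase (76-261aa) · Reagent – Phosphorylated 17-residue peptide substrate · Incubation – 45 min room-temperature reaction, 5 min colour, 30 min stabiliser · Detection – colorimetric phosphate reagent with accelerator and stabiliser, absorbance at 630 nm · Measure – % inhibition at 20 µM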
STEP inh: STEP phosphatase inhibitors, primary screen, biochemical, fluorescence intensity, uHTS | recombinant STEP, OMFP fluorogenic substrate | inhibition, % at 20 µM | 360,000 tested, 0.25% active | AID 588621, 2011;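 active = inhibition at 20 µM, scaled per plate between control wells, above about 37%, limit read from the data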
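Also added – OMFP at 25 µM · Test system – STEP tyrosine phosphatase · Technique – FITC-channel fluorescence of OMFP product · Schedule – 20 min at room temperature, dark · Evaluation – control-normalized % inhibition with plate pattern correction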
SUMO1-SIM PPI: modulators of SUMO1 protein-protein interactions, primary screen, biochemical, uHTS. Small ubiquitin-related modifier 1 (Homo sapiens), P63165. SUMO1 binding to a labelled peptide, TR-FRET, 1 h. AID 602429, 2012. inhibition, % at 20 µM. 360,000 tested, 0.33% active; in the data active = inhibition above about 37%
Target sequence (P63165 whole entry, looked up): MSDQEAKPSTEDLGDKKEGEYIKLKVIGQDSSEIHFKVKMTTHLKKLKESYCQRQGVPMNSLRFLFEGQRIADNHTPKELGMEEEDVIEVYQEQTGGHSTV
Beacon interf DR: spectral interference with molecular beacon fluorescence, dose response, artefact control for DNMT1 inhibitor project, biochemical, fluorescent molecular beacon. shares compounds with DNMT1 inh. 200 tested, under 10 active. spectral interference counter-screen. AID 602382, 2012. IC50, µM; call rule not given here
DNMT1 confirm: DNMT1 methyltransferase inhibitor retest, confirmation, biochemical, molecular beacon, fluorescence, single concentration; shares compounds with DNMT1 inh; DNMT1 molecular beacon HinP1I cleavage; inhibition, % at 10 µM; 2,300 tested, 8% active; AID 602385, 2012;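 active = average inhibition of at least 30% in the single-concentration confirmation test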
Beacon interf: counter-screen for DNMT1 inhibitors: spectral interference; shares compounds with DNMT1 inh; DNMT1 molecular beacon spectral interference counterscreen, fluorescence 485/520; activation (fluorescence interference), % at 10 µM; 2,300 tested, 1% active;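 active = activation of at least 30% at 10 µM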;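 also: DNMT1 catalytic domain with a HinP1I cleavage step and a FAM/dabcyl DNA beacon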
Numbers stand for hits; – = inactive; · = no result shown.

SMILES | DNMT1 inh | GRK2 inh | LMPTP inh | Scp1 inh | STEP inh | SUMO1-SIM PPI | DNMT1 confirm | Beacon interf | others
Cc1ccc(CNC(=O)[C@H]2C[C@@H]2[C@H](NP(=O)(c2ccccc2)c2ccccc2)c2ccccc2)o1 | 71 | – | – | – | – | – | – | –
CCN1CCCC1Cn1cnc2c([nH]c3cccc(Cl)c32)c1=O (stereo not drawn) | – | – | – | – | – | – | · | ·
Cc1ccc(NC(=O)CC2C(=O)N(Cc3ccccc3)C(=S)N2NC(=O)c2ccccc2)c(C)c1 (stereo not drawn) | 80.7 | – | – | – | – | – | – | –
C=CCc1cccc(C=Nc2c[nH]c(=O)[nH]c2=O)c1O | 71.6 | – | – | – | – | – | – | –
O=C1OC(/C(=C\Nc2cc(Cl)ccc2O)[N+](=O)[O-])c2ccccc21 (stereo not drawn) | – | – | – | – | – | – | · | ·
COc1ccc(Cc2c(-c3ccco3)nc3ccc(Cl)cn23)c(C)c1 | 84 | · | – | · | – | – | – | –
COc1ccc2sc3c(=O)[nH]c4ccccc4c3c2c1 | 58 | – | – | – | – | – | – | –
CCc1nn(C(C)C(=O)N(C)Cc2ccccc2)c(=O)c2cc3occc3n12 (stereo not drawn) | – | – | – | – | – | – | · | ·
C=CCn1c(SCC(=O)Nc2ccc(-c3nc4ccc(C)cc4s3)cc2)nnc1-c1ccccc1 | 74 | – | – | 61 | – | – | – | –
Cc1nc(Cl)sc1C(=O)Nc1ccc(F)cc1 | – | · | – | – | – | – | · | ·
CSc1nc(C)cc(-c2cc(C(=O)Nc3ccccc3)on2)n1 | · | – | · | · | · | · | · | ·
Cc1ccc(NS(=O)(=O)c2cccc(C(=O)OCC(=O)NCc3ccco3)c2)cc1 | – | – | – | – | – | – | · | ·
CCOC(=O)c1cn(-c2nc(-c3ccc(Cl)c(Cl)c3)cs2)c2c(F)c(N3CCOCC3)c(F)cc2c1=O | 58.2 | – | – | – | – | – | – | –
C=CCn1c(SCC(=O)Nc2ccc3c(c2)OCO3)nnc1-c1ccccc1 | 52 | – | – | – | – | – | – | –
NC1=NC(=O)/C(=C\c2ccco2)S1 | 74 | – | – | 63 | – | – | – | –
CC1=NN(c2ccc(C)c(C)c2)C(=O)/C1=C\C=C\c1ccc([N+](=O)[O-])o1 | 91 | – | – | 65 | – | – | – | –
CCn1nccc1NC(=O)c1csc([C@H]2C[C@H](O)[C@@H](CO)O2)n1 | – | · | – | · | – | – | · | ·
COc1cc(C=c2c3ccccc3n3c2cc(-c2ccccc2)[n+]3C)cc(OC)c1OC | – | · | – | – | – | – | · | ·
O=C(O)CCCCCN1C(=O)/C(=C/c2cn(-c3ccccc3)nc2-c2cccs2)SC1=S | 83 | · | – | – | – | 59 | 46 | – | Beacon interf DR=81
CC(C)[C@H](NC(=O)[C@H](Cc1ccccc1)n1c(=O)[nH]c2ccccc2c1=O)C(=O)N1CCC[C@@H]1C(=O)O | 81.9 | – | – | – | – | – | – | –
O=C(NCCc1ccc(Cl)cc1)C1CCN(S(=O)(=O)c2ccc(Br)s2)CC1 | – | – | – | – | – | – | · | ·
COc1cc(NS(=O)(=O)c2ccc(NC(=S)NC(=O)/C=C/c3ccco3)cc2)ncn1 | 98.0 | · | – | – | – | 48.3 | 82.3 | – | Beacon interf DR=–
O=C(CSc1ccc2ccccc2n1)Nc1nsc(-c2ccc(Cl)cc2)n1 | 77 | – | 56 | – | – | 43 | – | –
CC(C)=CCC/C(C)=C/CC/C(C)=C/CC/C(C)=C/CC1=C(C)C(=O)c2ccccc2C1=O | – | – | – | – | – | – | · | ·
O=C(COC(=O)c1ccccc1Nc1ccccc1)c1ccccc1 | – | – | – | – | – | – | · | ·
SMILES | DNMT1 inh | GRK2 inh | LMPTP inh | Scp1 inh | STEP inh | SUMO1-SIM PPI | DNMT1 confirm | Beacon interf | others
CCn1cnc2cc(NCc3ccc(C)cc3)ccc21 | – | – | – | – | – | – | · | ·
O=C(CSc1nnnn1-c1ccccc1)Nc1nsc(-c2ccc(Cl)cc2)n1 | 71 | – | – | – | – | – | – | –
O=C(CN1C(=O)S/C(=C/c2cccs2)C1=O)N1CCCC1 | – | – | – | – | – | – | · | ·
O=C1CCCC(O)=C1N=Nc1ccc(C(=O)O)cc1 | 82.9 | – | – | 75.7 | – | – | – | –
Cc1ccc(S(=O)(=O)N2[C@@H](c3ccc(C(C)(C)C)cc3)C(C(=O)O)=CC[C@H]2c2ccc(C(C)C)cc2)cc1 | 58 | – | – | – | – | – | 52 | – | Beacon interf DR=–
O=C(Nc1cccc(C(F)(F)F)c1)c1csc(-c2ccncc2)n1 | – | – | – | – | – | – | · | ·
CC(=O)Nc1ccc(NC(=O)C2CCN(C(=O)NC3CCCCC3)CC2)cc1 | – | – | – | – | – | – | · | ·
CCN1C(=O)/C(=C/c2cn(-c3ccccc3)nc2-c2cccnc2)SC1=S | 61 | · | – | – | – | – | – | –
COCCN(C(=S)Nc1ccc(OC)cc1)C1CCN(C(C)C)CC1 | – | – | – | – | – | – | · | ·
CCCNC(=O)C(Cc1ccccc1)NC(=O)c1ccc(C(F)(F)F)cc1 (stereo not drawn) | – | – | – | – | – | – | · | ·
N#Cc1c(NC(=O)CSc2ncnc3sccc23)oc(-c2ccco2)c1-c1ccco1 | 91.6 | – | – | – | – | – | – | –
COc1cc(NS(=O)(=O)c2ccc(NC(=S)NC(C)=O)cc2)nc(OC)n1 | 53.8 | · | – | – | – | – | – | –
CC(C)(C)OC(=O)NCCCCCNC(=O)c1[nH]cnc1C(=O)NC1CCN(C(=O)OC(C)(C)C)CC1 | 76 | – | – | – | – | – | – | –
